Measurements from ChEMBL document CHEMBL3259586, “Localization and interaction of hydroxyflavones with lipid bilayer model membranes: a study using DSC and multinuclear NMR” (Eur J Med Chem, 2014).
Values after ≈ are worked out from the molar mass of the structure shown. Active and inactive are the calls of the source. No cut-off for these calls is given here.

Tests used:
MCF7 = assay: Antiproliferative activity against human MCF7 cells assessed as cell growth at 10^-4 ug/ml after 48 hrs by sulforhodamine B assay relative to control; assay type: functional; conditions: MCF7, 48 h, read-out: Activity
Method in brief: (§1)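 Sulforhodamine B assay; cells grown in RPMI 1640 with 10% fetal bovine serum and 2 mM L-glutamine; compounds dissolved in DMSO, diluted into culture medium; incubated 48 h under standard conditions; percent growth inhibition calculated.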

Lipid bilayer [1] = assay: Binding affinity to DPPC lipid bilayer assessed as melting temperature at 1:5 drug to DPPC molar ratio by differential scanning calorimetric analysis
Method in brief: (§2)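 DPPC multilamellar vesicles made from chloroform lipid solution, lipid held at 50 mM, drug/lipid molar ratios 1:20 to 1:2; DSC heating scans give pretransition (Tp) and main transition (Tm) temperatures; repeat scans of the same samples.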

[2] = Binding affinity to multilamellar vesicles by NMR titration method
Method in brief: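 NMR titration with drug held at 10 mM and lipid varied 1-10 mM; lipid stock in D2O, drug stock in methanol, both diluted; TSP added as reference; fraction bound derived from chemical shift changes.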

Lipid bilayer [3] = assay: Binding affinity to unilamellar vesicles of DPPC in D2O at 1:5 drug to lipid molar ratio at 323 K by [1H]-NMR spectroscopic analysis
Method in brief: (§3)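 Lipid held at 100 mM for NMR samples with flavone at 10 to 50 mM; multilamellar vesicles from chloroform-dissolved DPPC; unilamellar vesicles made by sonicating lipid dispersions at 50% duty cycle until optically clear.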

[4] = test system: Radical scavenging activity; assay: Antioxidant activity assessed as DPPH radical scavenging activity after 30 mins; assay type: functional
Method in brief: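 Test compounds at varied concentrations added to methanolic DPPH with 0.1 M Tris-HCl buffer; absorbance read at 517 nm after 30 min incubation; IC50 read graphically from dose-response curves; at least three experiments.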

[5] = Binding affinity to multilamellar vesicles of DPPC at 1:10 to 1:2 drug to lipid molar ratio at 323 K by [31P]-NMR spectroscopic analysis; method in brief: as §3
Lipid bilayer [6] = assay: Binding affinity to DPPC lipid bilayer assessed as decrease in melting temperature by differential scanning calorimetric analysis; method in brief: as §2
Lipid bilayer [7] = assay: Binding affinity to unilamellar vesicles of DPPC in D2O at 1:5 drug to lipid molar ratio at 323 K by [13C]-NMR spectroscopic analysis; method in brief: as §3
[8] = Binding affinity to multilamellar vesicles at 100 uM after 2 hrs by centrifugation method relative to control
K562 = assay: Antiproliferative activity against human K562 cells assessed as cell growth at 10^-4 ug/ml after 48 hrs by sulforhodamine B assay relative to control; assay type: functional; conditions: K562, 48 h, read-out: Activity; method in brief: as §1
Lipid bilayer [9] = assay: Binding affinity to DPPC lipid bilayer assessed as melting temperature at 1:20 drug to DPPC molar ratio by differential scanning calorimetric analysis; method in brief: as §2
HepG2 = assay: Antiproliferative activity against human HepG2 cells assessed as cell growth at 10^-4 ug/ml after 48 hrs by sulforhodamine B assay relative to control; assay type: functional; conditions: HepG2, 48 h, read-out: Activity; method in brief: as §1
Lipid bilayer [10] = assay: Binding affinity to DPPC lipid bilayer assessed as melting temperature at 1:10 drug to DPPC molar ratio by differential scanning calorimetric analysis; method in brief: as §2
Lipid bilayer [11] = assay: Binding affinity to DPPC lipid bilayer assessed as melting temperature at 1:2 drug to DPPC molar ratio by differential scanning calorimetric analysis; method in brief: as §2
[12] = Binding affinity to multilamellar vesicles after 2 hrs by centrifugation method
Lipid bilayer [13] = assay: Binding affinity to unilamellar vesicles of DPPC in D2O at 1:5 drug to lipid molar ratio at 323 K by 2D-NOESY spectroscopic analysis; method in brief: as §3
Lipid bilayer [14] = assay: Binding affinity to DPPC lipid bilayer assessed as pre-transition temperature at 1:5 drug to DPPC molar ratio by differential scanning calorimetric analysis; method in brief: as §2
Lipid bilayer [15] = assay: Binding affinity to DPPC lipid bilayer assessed as pre-transition temperature at 1:20 drug to DPPC molar ratio by differential scanning calorimetric analysis; method in brief: as §2
Lipid bilayer [16] = assay: Binding affinity to DPPC lipid bilayer assessed as pre-transition temperature at 1:2 drug to DPPC molar ratio by differential scanning calorimetric analysis; method in brief: as §2
Lipid bilayer [17] = assay: Binding affinity to DPPC lipid bilayer assessed as pre-transition temperature at 1:10 drug to DPPC molar ratio by differential scanning calorimetric analysis; method in brief: as §2
[18] = Binding affinity to multilamellar vesicles of DPPC assessed as increase in chemical shift anisotropy at 323 K by [31P]-NMR spectroscopic analysis; method in brief: as §3

Row | Structure (SMILES) | Tm (Lipid bilayer [1]) | Kapp [2] | Activity (Lipid bilayer [3]) | IC50 [4] | Activity [5] | Activity (Lipid bilayer [6]) | Activity (Lipid bilayer [7]) | Tm (Lipid bilayer [9]) | Tm (Lipid bilayer [10]) | Tm (Lipid bilayer [11]) | Kapp [12] | T (Lipid bilayer [14]) | T (Lipid bilayer [15]) | T (Lipid bilayer [16]) | T (Lipid bilayer [17]) | Activity [18] | growth at 0.0001 µg/mL (MCF7) | growth at 0.0001 µg/mL (K562) | growth at 0.0001 µg/mL (HepG2) | Activity (Lipid bilayer [13]) | other results
1 | O=c1cc(-c2ccccc2)oc2ccccc12 [FLAVONE] | 36.4 °C | 1820 M⁻¹ | Active | > 100 µg/mL | Active | Dose-dependent effect | Active | 37.2 °C | 36.7 °C | 36.3 °C | 19600 M⁻¹ | – | – | – | – | – | 50.3% | 56.8% | -7.6% | – | Activity [8]: 80%
2 | O=c1cc(-c2ccccc2)oc2ccc(O)cc12 [6-HYDROXYFLAVONE] | 37.1 °C | 572 M⁻¹ | Active | 22.1 µg/mL (≈ 92.8 µM) | Active | Dose-dependent effect | Active | 37.4 °C | 37.3 °C | 36.9 °C | 800 M⁻¹ | – | – | – | – | – | 28.8% | 13.3% | 82.8% | Active | –
3 | O=c1cc(-c2ccccc2)oc2cc(O)c(O)c(O)c12 [BAICALEIN] | 40.6 °C | 215 M⁻¹ | Active | 18.2 µg/mL (≈ 67.3 µM) | Active | Dose-dependent effect | Active | 40.4 °C | 39.7 °C | 40.9 °C | 252 M⁻¹ | 32.9 °C | 32.1 °C | 33.8 °C | 30.2 °C | – | -8.9% | 16.7% | 70.6% | Active | –

Continued, in another order:

Row | Tm (Lipid bilayer [1]) | Kapp [2] | Activity (Lipid bilayer [3]) | IC50 [4] | Activity [5] | Activity (Lipid bilayer [6]) | Activity (Lipid bilayer [7]) | Tm (Lipid bilayer [9]) | Tm (Lipid bilayer [10]) | Tm (Lipid bilayer [11]) | Kapp [12] | T (Lipid bilayer [14]) | T (Lipid bilayer [15]) | T (Lipid bilayer [16]) | T (Lipid bilayer [17]) | Activity [18] | Structure (SMILES) | growth at 0.0001 µg/mL (MCF7) | growth at 0.0001 µg/mL (K562) | growth at 0.0001 µg/mL (HepG2) | Activity (Lipid bilayer [13]) | other results
4 | 40.6 °C | 229 M⁻¹ | Active | 23.8 µg/mL (≈ 99.9 µM) | – | Dose-dependent effect | Active | 41.1 °C | 40.7 °C | 39.6 °C | 313 M⁻¹ | 32 °C | 32.3 °C | 30.3 °C | 32 °C | Dose-dependent effect | O=c1cc(-c2ccccc2)oc2cccc(O)c12 [5-HYDROXYFLAVONE] | 28.6% | 26.7% | 88.8% | – | –
5 | 39.9 °C | 532 M⁻¹ | Active | 20.4 µg/mL (≈ 80.2 µM) | Active | Dose-dependent effect | Active | 40.6 °C | 39.8 °C | 40.1 °C | 759 M⁻¹ | 30.5 °C | 31 °C | 31.6 °C | 30.4 °C | – | O=c1cc(-c2ccccc2)oc2cc(O)cc(O)c12 [CHRYSIN] | 25.9% | 38.3% | 76.7% | – | –
6 | 40.4 °C | 311 M⁻¹ | Active | 24.2 µg/mL (≈ 102 µM) | – | Dose-dependent effect | Active | 40.7 °C | 40.5 °C | 39.8 °C | 450 M⁻¹ | – | 31.9 °C | 27.4 °C | 31.8 °C | Dose-dependent effect | O=c1cc(-c2ccccc2)oc2cc(O)ccc12 [7-HYDROXYFLAVONE] | 26.6% | 22.3% | 98.8% | – | –
